Source: ChEMBL document CHEMBL3351900, “Conjugation of a nonspecific antiviral sapogenin with a specific HIV fusion inhibitor: a promising strategy for discovering new antiviral therapeutics” (J Med Chem, 2014)
pEC50: −log10 of the molar value. In brackets after ≈: the same amount, converted by molar mass. Activity calls are given as the source filed them. The rule behind the calls is not given here. Square brackets hold non-standard residues; d marks the D form. Peptide text beside a SMILES is read from it. * marks the point of attachment. X3 = C=C(C)[C@@H]1CC[C@]2(C(=O)O)CC[C@]3(C)[C@H](CC[C@@H]4[C@@]5(C)CC[C@H](OC(=O)CCc6cn(CC(=O)*)nn6)C(C)(C)[C@@H]5CC[C@]43C)[C@@H]12; X2 = C=CCOC(=O)[C@]12CCC(C)(C)C[C@H]1C1=CC[C@@H]3[C@@]4(C)CC[C@H](OC(=O)CCc5cn(CC(=O)*)nn5)C(C)(C)[C@@H]4CC[C@@]3(C)[C@]1(C)CC2; βAla = NCCC(=O)O

Tests used:
[1] = system: Human immunodeficiency virus 1; assay: Antiviral activity against HIV1 3B infected in human MT2 cells assessed as inhibition of viral entry compound treated at 200 nM at 6 hrs post infection measured 3 to 4 days post infection by time-of-addition assay
[2] = system: Human immunodeficiency virus 1; assay: Antiviral activity against HIV1 3B infected in human MT2 cells assessed as inhibition of viral p24 antigen production by ELISA; assay type: functional, organism-based; conditions: Human immunodeficiency virus 1, 3B
How it was run: (§1)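 MT-2 cells (1 × 10⁴) infected with 100 TCID₅₀ virus with or without peptides at graded concentrations. Culture supernatants collected on day 4 postinfection; p24 antigen quantified by ELISA. Percent inhibition and EC₅₀ calculated; tested in triplicate, mean ± standard deviation.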

[3] = system: Human immunodeficiency virus 1; assay: Antiviral activity against HIV1 BaL infected in human […] cells assessed as inhibition of viral replication; assay type: functional, organism-based; conditions: Human immunodeficiency virus 1, BaL
How it was run: as §1

[4] = Solubility of the compound in pure water by UV spectrophotometry; assay type: physicochemical
How it was run: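 About 1 mg of peptide dissolved in 10 μL water or PBS and centrifuged. Supernatant concentration of the tyrosine-containing conjugate determined from UV absorbance at 280 nm.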

[5] = Cytotoxicity against human MT2 cells after 4 days by XTT assay; assay type: cell-based
How it was run: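 MT-2 cells (5 × 10⁵/mL) mixed with equal volumes of graded conjugate concentrations and held at 37 °C for 4 days. XTT (1 mg/mL) with 0.02 μM phenazine methosulfate added for 4 h, then A450 read. CC50 calculated from the dose–response.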

[6] = Selectivity index, ratio of CC50 for human MT2 cells to EC50 for HIV1 3B infected in human MT2 cells; assay type: toxicity, cell-based; conditions: read-out: Ratio CC50/EC50
[7] = molecular target: GP41 (Human immunodeficiency virus 1) (UniProt Q76270); assay: Ratio of EC50 for HIV1 gp41-induced cell-cell fusion between viral envelope expressing human HL2/3 cells to CD4/CCR5 receptor expressing TZM-bl cells with wash out to EC50 for HIV1 gp41-induced cell-cell fusion between viral envelope expressing human HL2/3 cells to CD4/CCR5 receptor expressing TZM-bl cells; assay type: cell-based
How it was run: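 Peptides preincubated with TZM-bl cells at 37 °C for 1 h, with or without washing away unbound peptide. EC50 compared between washed and unwashed cells, giving the n-fold change. Triplicates, mean ± SD.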

SMILES	inhibition [1]	pEC50 [2]	pEC50 [3]	solubility [4]	CC50 at 96 h [5]	selectivity ratio [6]	Ratio EC50 [7]
Cc1cn([C@H]2C[C@H](N=[N+]=[N-])[C@@H](CO)O2)c(=O)[nH]c1=O	Active	–	–	–	–	–	–
C=CCOC(=O)[C@]12CCC(C)(C)C[C@H]1C1=CC[C@@H]3[C@@]4(C)CC[C@H](OC(=O)CCc5cn(CC(=O)NCCCC[C@H](NC(=O)CCNC(=O)[C@H](CC(C)C)NC(=O)[C@H](CC(C)C)NC(=O)[C@H](CCC(=O)O)NC(=O)[C@H](CCC(N)=O)NC(=O)[C@H](CCC(=O)O)NC(=O)[C@H](CC(N)=O)NC(=O)[C@H](CCCCN)NC(=O)[C@H](CCC(=O)O)NC(=O)[C@H](CCC(N)=O)NC(=O)[C@H](CCC(N)=O)NC(=O)[C@H](CC(N)=O)NC(=O)[C@H](CCC(N)=O)NC(=O)[C@H](CO)NC(=O)[C@H](CCC(=O)O)NC(=O)[C@H](CCC(=O)O)NC(=O)[C@@H](NC(=O)[C@H](CC(C)C)NC(=O)[C@H](CO)NC(=O)[C@H](Cc6cnc[nH]6)NC(=O)[C@@H](NC(=O)[C@H](CC(C)C)NC(=O)[C@H](CO)NC(=O)[C@@H](NC(=O)[C@H](Cc6ccc(O)cc6)NC(=O)[C@H](CC(N)=O)NC(=O)[C@H](CC(N)=O)NC(C)=O)[C@@H](C)O)[C@@H](C)CC)[C@@H](C)CC)C(N)=O)nn5)C(C)(C)[C@@H]4CC[C@@]3(C)[C@]1(C)CC2 (Ac-NNYTSLIHSLIEESQNQQEKNEQELL[βAla]K(X2)-NH2)	–	8.51	9.57	12.4 mg/mL (≈ 3.1 mM)	8220 nM	2640	–
C=C(C)[C@@H]1CC[C@]2(C(=O)O)CC[C@]3(C)[C@H](CC[C@@H]4[C@@]5(C)CC[C@H](OC(=O)CCc6cn(CC(=O)NCCC(=O)N[C@@H](CC(N)=O)C(=O)N[C@@H](CC(N)=O)C(=O)N[C@@H](Cc7ccc(O)cc7)C(=O)N[C@H](C(=O)N[C@@H](CO)C(=O)N[C@@H](CC(C)C)C(=O)N[C@H](C(=O)N[C@@H](Cc7cnc[nH]7)C(=O)N[C@@H](CO)C(=O)N[C@@H](CC(C)C)C(=O)N[C@H](C(=O)N[C@@H](CCC(=O)O)C(=O)N[C@@H](CCC(=O)O)C(=O)N[C@@H](CO)C(=O)N[C@@H](CCC(N)=O)C(=O)N[C@@H](CC(N)=O)C(=O)N[C@@H](CCC(N)=O)C(=O)N[C@@H](CCC(N)=O)C(=O)N[C@@H](CCC(=O)O)C(=O)N[C@@H](CCCCN)C(=O)N[C@@H](CC(N)=O)C(=O)N[C@@H](CCC(=O)O)C(=O)N[C@@H](CCC(N)=O)C(=O)N[C@@H](CCC(=O)O)C(=O)N[C@@H](CC(C)C)C(=O)N[C@@H](CC(C)C)C(N)=O)[C@@H](C)CC)[C@@H](C)CC)[C@@H](C)O)nn6)C(C)(C)[C@@H]5CC[C@]43C)[C@@H]12 ({X3-βAla}-NNYTSLIHSLIEESQNQQEKNEQELL-NH2)	–	6.88	7.01	–	> 25000 nM	> 187	> 85
